Measured values published in article PMC3228901 (Cancer research, 2011).

How the values were obtained:
[1] = biological target: recombinant human LSD1 protein (Homo sapiens, UniProt O60341); assay: In vitro LSD1 demethylation assay, di-methylated H3K4 peptide, mass-spectrometry; type: biochemical; conditions: read-out: half maximal inhibitory concentration (IC50) for LSD1, 30 °C, 1 hour, MS peak areas
Method in brief: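 GST-tagged human LSD1 was expressed in bacteria and purified; protein was also obtained commercially. The enzyme was incubated with di-methylated H3K4 peptide at 30 °C for 1 h, with test compound at 0–100 μM (0, 1, 2, 5, 10, 20, 50, 100 μM). Me1 and Me0 products were read by MALDI TOF/TOF MS. Conversion efficiency came from integrated product peak areas, and IC50 was fitted from conversion efficiency.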

[2] = tested on: methylated H3K4 in F9 embryonic teratocarcinoma cells; assay: Histone H3 methylation in F9 cells, Western blotting; type: cell-based, mouse; conditions: for IC50: read-out: IC50 in F9 cells (histone H3K4 methylation), various concentrations
Method in brief: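 F9 cells received 10 μM test compound for 24 h, plus a concentration series. Total histones were then extracted. Mono- and di-methylated H3K4, tri-methylated H3K4, di-methylated H3K9 and total histone H3 were probed by Western blot with specific antibodies. F9 cells given 50 nM LSD1 siRNA for 48 h served as comparison.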

[3] = tested on: CHRM4 and SCN3A gene expression in F9 cells; type: cell-based, mouse; conditions: 10 μM, 24 hours, quantitative RT-PCR
Method in brief: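 F9 mouse teratocarcinoma cells, grown in DMEM with 10% FBS on 0.1% gelatin-coated dishes, exposed to 10 μM test compound for 24 h; dose series also run in F9 and HeLa cells. CHRM4 and SCN3A mRNA quantified by real-time RT-PCR. LSD1 siRNA-treated F9 cells served as comparison.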

F9 cells [4] = assay: Cell permeability assay in F9 cells, mass-spectrometry; type: in vitro ADME, mouse; conditions: 2 hours incubation, washed cells
Method in brief: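 F9 cells exposed to test compound for 2 h, with DMSO as control, then extensively washed and lysed immediately. Lysate mixed with 4 volumes acetone at −20 °C for 6 h, precipitate removed by centrifugation, supernatant lyophilized and redissolved in methanol. Compound detected by mass spectrometry against pure compound and untreated-cell lysate as m/z references.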

F9 cells [5] = assay: Growth of F9 cells, cell numbers counted; type: cell-based, mouse; conditions: 50 μM, 30 hours
Method in brief: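 F9 cells on gelatin-coated dishes in DMEM/10% FBS were treated with DMSO or 50 μM test compound for 30 h. Cells were then counted and expressed as percent of DMSO control. A separate concentration series was also run over 30 h.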

HeLa = assay: Growth of HeLa cells; type: cell-based; conditions: even at relatively high concentrations (100–200 μM)
293 = assay: Growth of 293 cells; type: cell-based; conditions: even at relatively high concentrations (100–200 μM)
NIH 3T3 = assay: Growth of NIH 3T3 cells; type: cell-based; conditions: even at relatively high concentrations (100–200 μM)
NCCIT cells = assay: Growth of NCCIT cells; type: cell-based, human; conditions: 50 μM, 30 hours
Method in brief: (§1)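 Human pluripotent NCCIT and NTERA-2 cells, maintained in DMEM with 10% FBS, were exposed to 50 μM test compound for 30 h and growth assessed. Non-pluripotent HeLa, 293 and NIH3T3 cells were run under the same conditions.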

NTERA-2 cells = assay: Growth of NTERA-2 cells; type: cell-based, human; conditions: 50 μM, 30 hours
Method in brief: as §1

mouse ES cells = assay: Spherical growth of embryonic stem cells; type: cell-based; conditions: 50 μM, 30 hours
Method in brief: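 Mouse ES cells, cultured on irradiated mouse embryonic fibroblasts in DMEM with 10% FBS, were treated with DMSO or 50 μM test compound for 30 h. Spherical colony growth was then examined.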

IC50 [1] | presence of compound in F9 cells after exposure (F9 cells [4]) | Compound | effect on mono- and di-methylated H3K4 in F9 cells ([2]; 10 μM, 24 hours) | effect on tri-methylated H3K4 and di-methylated H3K9 in F9 cells ([2]; 10 μM, 24 hours) | IC50 [2] | activation of CHRM4 and SCN3A expression [3] | growth of F9 cells (F9 cells [5]) | growth inhibition of HeLa cells (HeLa) | growth inhibition of 293 cells 293 | growth inhibition of NIH 3T3 cells (NIH 3T3) | growth of NCCIT cells (NCCIT cells) | growth of NTERA-2 cells (NTERA-2 cells) | spherical growth of ES cells (mouse ES cells)
10.5 µM | readily found | N=C(N)c1ccc(C(=O)N2CCN(C(=O)c3cc(CN4CCN(C(=N)N)CC4)cc([N+](=O)[O-])c3)CC2)cc1 [CBB1003] | reproducible increase | very little effects | 5 to 10 µM | led to the activation | significantly inhibit | did not display any significant growth inhibition | did not display any significant growth inhibition | did not display any significant growth inhibition | inhibited | inhibited | substantial inhibition
5.27 µM |  | COC(=O)c1cc(CN2CCN(C(=N)N)CC2)cc(C(=O)N2CCN(C(=O)c3ccc(C(=N)N)cc3)CC2)c1 [CBB1007] |  |  | 1 to 5 µM |  | significantly inhibit | did not display any significant growth inhibition | did not display any significant growth inhibition | did not display any significant growth inhibition | inhibited | inhibited | substantial inhibition
